Measured values: ChEMBL document CHEMBL3392968 (Eur J Med Chem, 2015)
pIC50, pKi: −log10 of the molar value. Converted amounts (≈) assume the structure as drawn. The source made the active and inactive calls. The rule behind the calls is not given here.

Legend:
[1] = Displacement of [3H]-DTG from sigma 2 receptor guinea pig brain membranes incubated for 120 mins by scintillation counting method; design: species or system Cavia porcellus, Membrane
Procedure, shortened: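 Guinea pig brain membranes (360 µg protein) with 3 nM [3H]DTG and test compound (10^-5 to 10^-10 M) in 50 mM Tris-HCl pH 8.0, 120 min at room temperature, with 400 nM (+)-SKF10,047 masking σ1 sites. Nonspecific binding with 5 µM DTG; PEI-presoaked GF/B filtration, scintillation counting, Ki by EBDA/LIGAND.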

[2] = target: D(3) dopamine receptor (Rattus norvegicus, UniProt P19020); assay: Displacement of [3H]-7-OH-DPAT from dopamine D3 receptor in rat olfactory tubercle by scintillation counting method; type: tissue-based
Sequence of D(3) dopamine receptor (P19020 whole entry): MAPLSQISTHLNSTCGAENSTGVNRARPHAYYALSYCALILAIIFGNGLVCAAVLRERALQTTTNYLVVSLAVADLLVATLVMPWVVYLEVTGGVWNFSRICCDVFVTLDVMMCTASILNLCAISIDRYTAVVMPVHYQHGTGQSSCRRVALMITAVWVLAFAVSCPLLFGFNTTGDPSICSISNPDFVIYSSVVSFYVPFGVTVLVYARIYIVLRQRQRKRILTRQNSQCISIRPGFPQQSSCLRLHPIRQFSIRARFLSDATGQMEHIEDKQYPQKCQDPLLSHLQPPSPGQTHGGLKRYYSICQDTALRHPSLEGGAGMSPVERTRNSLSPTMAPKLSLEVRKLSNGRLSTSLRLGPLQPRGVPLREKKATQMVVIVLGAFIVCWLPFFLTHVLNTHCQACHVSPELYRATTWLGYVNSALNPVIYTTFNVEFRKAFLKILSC

[3] = tested on: Plasma; assay: Stability in rat plasma assessed pseudo-first-order rate constant at 1 mg/mL by HPLC method; type: ADME, cell-free
Procedure, shortened: (§1)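 Human or rat plasma, obtained from citrated blood (0.3% citric acid) centrifuged at 3000 × g, diluted to 80% with 0.02 M phosphate buffer pH 7.4, incubated with compound at 37 °C. Samples centrifuged at 5000 × g; supernatant analysed by RP-C18 HPLC; remaining intact compound plotted against time to obtain kobs and half-life.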

[4] = tested on: C6; assay: Cytotoxicity against rat C6 cells assessed as reduction in cell viability at 0.1 to 5 uM after 48 hrs by MTT assay; type: functional
Procedure, shortened: (§2)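 C6 cells (HAM'S F12, 10% FBS, 2 mM glutamine, 37 °C, 5% CO2) seeded at 5 × 10^4 cells/well and exposed to 0.1–5 µM for 24, 48 or 72 h. MTT reduction read at 570 nm; viability = A_sample/A_vehicle control × 100. Four independent experiments.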

[5] = Stability in pH 1.3 0.02 M […] buffer containing 0.1% (v/v) Cremophor ELP assessed as half life […] by HPLC method; type: physicochemical
Procedure, shortened: (§3)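 Reaction started by adding 1 mL of a 10^-4 M acetonitrile stock to 10 mL of buffer at 37 ± 0.5 °C. Buffers: pH 7.4, 0.02 M phosphate; pH 1.3, 0.02 M chloridric; both with 0.1% (v/v) Cremophor ELP. Followed by RP-C18 HPLC; run in triplicate, with mean rate constants reported.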

[6] = tested on: C6; assay: Induction of necrosis in rat C6 cells after 25 to 72 hrs by Annexin-V/propidium iodide staining based flow cytometry; type: functional; settings: in the assay text read “24 to 72 hrs” for “25 to 72 hrs”
Procedure, shortened: (§4)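 C6 cells treated at 5 µM for 24, 48 and 72 h. 2.5 × 10^5 cells stained with Annexin-V-FITC (10 min, room temperature, dark), then PI 5 µg/mL. At least 10^4 events collected (FL1/FL3). Late apoptotic cells were Annexin-V+/PI+; necrotic cells were Annexin-V−/PI+.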

[7] = Solubility in water at 50 mg incubated at 25 degC for 1 hr by HPLC method; type: physicochemical
[8] = tested on: C6; assay: Induction of cell cycle arrest in rat C6 cells assessed as increase in accumulation at S phase after 72 hrs by propidium iodide staining based flow cytometry; type: functional
Procedure, shortened: (§5)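 C6 cells at 5 µM. About 3 × 10^5 cells fixed in 70% cold ethanol overnight at 4 °C, then stained with 20 µg/mL PI plus 100 µg/mL RNase (final). 10^4 cells analysed by flow cytometry (linear FL3), with doublets excluded by FL3-Area/Width gating; G1, S and G2/M fractions taken from DNA content.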

[9] = tested on: C6; assay: Induction of cell cycle arrest in rat C6 cells assessed as accumulation at G2/M phase after 24 and 48 hrs by propidium iodide staining based flow cytometry; type: functional; procedure, shortened: as §5
[10] = Effective permeability of the compound by PAMPA method; type: ADME; settings: read-out: Peff
Procedure, shortened: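 PAMPA using a porcine polar brain lipid–impregnated filter. Donor: phosphate buffer pH 7.4/pH 6.5 with 500 µM compound and 20% iPrOH co-solvent; acceptor: same buffer. Incubated 18 h at room temperature; donor and acceptor concentrations measured by HPLC; Peff calculated from volumes, filter area (0.28 cm2) and time.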

[11] = tested on: C6; assay: Induction of cell cycle arrest in rat C6 cells assessed as accumulation at G1 phase after 24 and 48 hrs by propidium iodide staining based flow cytometry; type: functional; procedure, shortened: as §5
[12] = tested on: C6; assay: Drug metabolism in rat C6 cells assessed as metabolite formation at 5 uM incubated for 24 hrs at 37 degC by LC/MS spectrometry; type: ADME, cell-based; settings: c6, 24 h
Procedure, shortened: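 Glioma C6 cells incubated with 5 µM for 24 h at 37 °C. Cell lysates (2 mg) analysed by LC-MS, compared with untreated control lysates, to detect metabolite ions.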

[13] = Stability in pH 7.4 0.02 M phosphate buffer containing 0.1% (v/v) Cremophor ELP assessed as pseudo-first-order rate constant […] by HPLC method; type: physicochemical; procedure, shortened: as §3
[14] = tested on: C6; assay: Induction of late apoptosis in rat C6 cells after 25 to 72 hrs by Annexin-V/propidium iodide staining based flow cytometry; type: functional; settings: in the assay text read “24 to 72 hrs” for “25 to 72 hrs”; procedure, shortened: as §4
[15] = Stability in human plasma assessed half life at 1 mg/mL by HPLC method; type: ADME, cell-free; procedure, shortened: as §1
[16] = tested on: C6; assay: Antimigratory activity against rat C6 cells assessed as cell migration level at 5 uM after 24 hrs by transwell chamber assay (reference value: 60%); type: functional, cell-based
Procedure, shortened: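 C6 cells grown to 70-80% confluency, serum-starved 24 h, then seeded at 10^5 cells/mL in serum-free HAM'S F12 into the upper chamber of an 8 µm-pore transwell; lower chamber held medium with 5% FCS. Compounds (5 µM final) added 2 h after seeding; 24 h at 37 °C. Migrated cells methanol-fixed, DAPI-stained, counted in five fields, scaled to insert area, expressed as % of cells seeded.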

[17] = tested on: C6; assay: Induction of cell cycle arrest in rat C6 cells assessed as accumulation at S phase after 24 and 48 hrs by propidium iodide staining based flow cytometry; type: functional; procedure, shortened: as §5
[18] = target: T1, Histone deacetylase (Rattus norvegicus) (UniProt Q6P6W3+Q99P99+Q99P96+Q4QQW4+Q99P97+Q5RJZ2+B1WBY8); assay: Inhibition of HDAC in rat C6 cells assessed as increase in histone H3 acetylation at 5 uM after 6 hrs by flow cytometry (reference value: 4.5%); type: cell-based; design: scale not given: the % may be the effect or the level left
Procedure, shortened: (§6)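 C6 cells treated at 5 µM for 6, 15 or 24 h, with DMSO vehicle as control. Fixed in 1% paraformaldehyde, permeabilized with 0.1% Triton X-100, blocked in goat serum. Stained with anti-acetyl-H3 (Lys9) rabbit mAb (1:100, 1 h on ice), then FITC anti-rabbit IgG (20 µg/mL, 45 min). About 10000 events at 488 nm; acetylation quantified from MFI.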

[19] = Stability in pH 7.4 0.02 M phosphate buffer containing 0.1% (v/v) Cremophor ELP assessed as half life at […] by HPLC method; type: physicochemical; procedure, shortened: as §3
[20] = Stability in rat plasma assessed half life at 1 mg/mL by HPLC method; type: ADME, cell-free; procedure, shortened: as §1
[21] = tested on: C6; assay: Cytotoxicity against rat C6 cells assessed as reduction in cell viability at 0.1 to 5 uM after 72 hrs by MTT assay; type: functional; procedure, shortened: as §2
[22] = tested on: Plasma; assay: Stability in human plasma assessed pseudo-first-order rate constant at 1 mg/mL by HPLC method; type: ADME, cell-free; procedure, shortened: as §1
[23] = target: T1, Histone deacetylase (Rattus norvegicus); assay: Inhibition of HDAC in rat C6 cells assessed as increase in histone H3 acetylation at 5 uM after 15 hrs by flow cytometry; type: cell-based; procedure, shortened: as §6
[24] = Stability in pH 1.3 0.02 M […] buffer containing 0.1% (v/v) Cremophor ELP assessed as pseudo-first-order rate constant […] by HPLC method; type: physicochemical; procedure, shortened: as §3
[25] = tested on: C6; assay: Cytotoxicity against rat C6 cells assessed as reduction in cell viability at 0.1 to 5 uM after 24 hrs by MTT assay; type: functional, cell-based; procedure, shortened: as §2
[26] = tested on: C6; assay: Cytotoxicity against rat C6 cells assessed as reduction in cell viability at 0.5 to 5 uM after 24 hrs by MTT assay; type: functional; procedure, shortened: as §2
[27] = target: D(2) dopamine receptor (Rattus norvegicus, UniProt P61169); assay: Displacement of [3H]-spiperone from dopamine D2 receptor in rat striatum by scintillation counting method
Sequence of D(2) dopamine receptor (P61169 whole entry): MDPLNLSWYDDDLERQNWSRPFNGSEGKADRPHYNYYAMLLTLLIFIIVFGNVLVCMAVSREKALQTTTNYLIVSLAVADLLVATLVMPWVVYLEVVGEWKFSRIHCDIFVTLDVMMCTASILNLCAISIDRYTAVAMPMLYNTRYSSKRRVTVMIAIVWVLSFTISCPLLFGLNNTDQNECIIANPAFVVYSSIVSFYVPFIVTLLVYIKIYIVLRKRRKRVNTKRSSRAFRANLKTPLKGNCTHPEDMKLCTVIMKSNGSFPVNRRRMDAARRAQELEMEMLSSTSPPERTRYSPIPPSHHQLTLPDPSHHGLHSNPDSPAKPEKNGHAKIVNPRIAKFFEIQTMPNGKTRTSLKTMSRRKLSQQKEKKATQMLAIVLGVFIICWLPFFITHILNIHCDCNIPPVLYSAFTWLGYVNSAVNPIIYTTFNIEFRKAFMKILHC

[28] = target: T1, Histone deacetylase (Rattus norvegicus); assay: Inhibition of HDAC in rat C6 cells assessed as increase in histone H3 acetylation at 5 uM after 24 hrs by flow cytometry (reference value: 4.5%); type: cell-based; design: scale not given: the % may be the effect or the level left; procedure, shortened: as §6
[29] = target: Sigma non-opioid intracellular receptor 1 (Cavia porcellus, UniProt Q60492); assay: Displacement of [3H]-(+)-pentazocine from sigma 1 receptor guinea pig brain membranes incubated for 150 mins by scintillation counting method; design: species or system Membrane
Sequence of Sigma non-opioid intracellular receptor 1 (Q60492 whole entry): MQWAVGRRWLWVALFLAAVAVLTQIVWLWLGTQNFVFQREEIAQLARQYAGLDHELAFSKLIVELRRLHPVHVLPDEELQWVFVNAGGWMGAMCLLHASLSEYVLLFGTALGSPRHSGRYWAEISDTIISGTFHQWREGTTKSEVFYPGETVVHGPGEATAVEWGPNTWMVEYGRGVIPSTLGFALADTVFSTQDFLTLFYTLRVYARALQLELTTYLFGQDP

[30] = tested on: C6; assay: Induction of late apoptosis in rat C6 cells after 24 to 72 hrs by Annexin-V/propidium iodide staining based flow cytometry
[31] = tested on: C6; assay: Induction of necrosis in rat C6 cells after 24 to 72 hrs by Annexin-V/propidium iodide staining based flow cytometry

SMILES	pKi [1]	pKi [2]	K [3] [h⁻¹]	Activity [4]	Activity [8]	Activity [9]	Activity [11]	half-life at 1 mg/mL [15] [h]	Activity [16]	Activity [17]	Activity [18]	half-life at 1 mg/mL [20] [h]	Activity [21] [%]	K [22] [h⁻¹]	Activity [23]	Activity [25]	also measured
O=C(CCCN1CCC(O)(c2ccc(Cl)cc2)CC1)c1ccc(F)cc1 [HALOPERIDOL]	7.74																
O[C@H](CCCN1CCC(O)(c2ccc(Cl)cc2)CC1)c1ccc(F)cc1	7.49	5.89															
Cc1ccccc1NC(=N)Nc1ccccc1C [DITOLYLGUANIDINE]	7.66																
O[C@@H](CCCN1CCC(O)(c2ccc(Cl)cc2)CC1)c1ccc(F)cc1	8.01	6.45															
O=C(CCCc1ccccc1)OC(CCCN1CCC(O)(c2ccc(Cl)cc2)CC1)c1ccc(F)cc1 (racemic)			6.41	60%	Active	inactive	inactive	92	Active	inactive	14%	0.108	40	0.008	inactive	Dose-dependent effect	half-life at 10000 µM [5]: 140 h; Activity [6]: 35%; solubility at 1 h [7]: 1.2 µg/mL (≈ 2.29 µM); Papp [10]: 5.25 ×10⁻⁶ cm/s; Drug metabolism [12]: metabolite_detected; K [13]: 0.005 h⁻¹; Activity [14]: 35%; half-life at 10000 µM [19]: 127 h; K [24]: 0.005 h⁻¹; pIC50 ([25]; C6, 24 h): 5.30
O=C(CCCc1ccccc1)O[C@H](CCCN1CCC(O)(c2ccc(Cl)cc2)CC1)c1ccc(F)cc1	7.28	< 5.30	2.22	60%	Active	inactive	inactive	84.3	Active	inactive	16.1%	0.312	40	0.008	inactive	Dose-dependent effect	Activity [6]: 40%; Activity [14]: 40%; Activity [26]: 40%; pKi [27]: < 5.30; Activity [28]: 7.2%; pKi [29]: 7.06
OC(CCCN1CCC(O)(c2ccc(Cl)cc2)CC1)c1ccc(F)cc1 (racemic) [HYDROXYHALOPERIDOL]	8.70			inactive	inactive	inactive	inactive		inactive	inactive	inactive				inactive		
O=C(CCCc1ccccc1)O[C@@H](CCCN1CCC(O)(c2ccc(Cl)cc2)CC1)c1ccc(F)cc1	6.93	< 5.30	3.09	60%	Active	inactive	inactive	90.7	Active	inactive	inactive	0.224	40	0.008	inactive	Dose-dependent effect	Activity [30]: 25%; Activity [26]: 50%; pKi [27]: < 5.30; Activity [31]: 25%; pKi [29]: 6.64
O=C(O)CCCc1ccccc1 [PHENYLBUTANOIC ACID]					inactive	inactive	inactive		inactive	inactive	14%				inactive		
